Test results: ChEMBL document CHEMBL3734694, “Design, synthesis, and anticancer evaluation of long-chain alkoxylated mono-carbonyl analogues of curcumin” (Eur J Med Chem, 2015)

Tests used:
Type in all cases: functional
CT26 = assay: Cytotoxicity against mouse CT26 cells at 10 uM assessed as inhibition of cell proliferation incubated for 72 hrs by MTS assay; settings: CT26, 72 h
How it was run: (§1)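 Single-concentration MTS screen at 10 μM. Cells in RPMI-1640 with 10% FBS, seeded at 4000 cells/well in triplicate, attached overnight, then exposed for 72 h at 37°C, 5% CO2. MTS for 4 h; absorbance 490 nm. Reported as % inhibition.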

[1] = Cytotoxicity against human SW620 cells assessed as inhibition of cell proliferation at 10 uM incubated for 72 hrs by MTS assay; settings: SW-620, 72 h; how it was run: as §1
[2] = Cytotoxicity against human SGC7901 cells assessed as inhibition of cell proliferation at 10 uM incubated for 72 hrs by MTS assay; settings: SGC-7901, 72 h; how it was run: as §1
[3] = Cytotoxicity against human MGC803 cells assessed as inhibition of cell proliferation at 10 uM incubated for 72 hrs by MTS assay; settings: MGC-803, 72 h; how it was run: as §1

In the case of `COc1cc(/C=C2\CCC/C(=C\c3cccc(OC)c3OC)C2=O)ccc1OCCCN1CCOCC1`, the inhibition at 10 µM (CT26) is reported as 57.2%, the inhibition at 10 µM [1] is reported as 22.5% and the inhibition at 10 µM [2] is reported as -6.53%. For the same compound, the inhibition at 10 µM [3] was -9.26%.
`COc1cc(/C=C2\CC/C(=C\c3ccccc3C(F)(F)F)C2=O)ccc1OCCCN1CCOCC1` gave an inhibition at 10 µM (CT26) of 4.71%, an inhibition at 10 µM [1] of 34.9% and an inhibition at 10 µM [2] of 29.7%. The inhibition at 10 µM [3] was 4.98%.
In the case of `O=C1/C(=C/c2ccc(OCCBr)cc2)CCC/C1=C\c1ccc(OCCBr)cc1`, the inhibition at 10 µM (CT26) is reported as 58.3%, the inhibition at 10 µM [1] is reported as 0.12% and the inhibition at 10 µM [2] is reported as 10.8%. For the same compound, the inhibition at 10 µM [3] was 0.05%.
Work on `COc1cc(/C=C2\CC/C(=C\c3ccc(OCCBr)c(OC)c3)C2=O)ccc1OCCBr` yielded an inhibition at 10 µM (CT26) of 58.6%, an inhibition at 10 µM [1] of 38.5% and an inhibition at 10 µM [2] of 20.4%. The inhibition at 10 µM [3] was 8.38%.
`COc1cc(/C=C/C(=O)/C=C/c2ccccc2Cl)ccc1OCCCN1CCOCC1` showed an inhibition at 10 µM (CT26) of 87.2%, an inhibition at 10 µM [1] of 81.6% and an inhibition at 10 µM [2] of 75.3%. It also gave an inhibition at 10 µM [3] of 38.5%.
For `CCCN(CCC)CCCOc1ccc(/C=C2\CCC/C(=C\c3ccc(OCCCN(CCC)CCC)c(OC)c3)C2=O)cc1OC`, the inhibition at 10 µM (CT26) was 8.04%, the inhibition at 10 µM [1] was 10.3% and the inhibition at 10 µM [2] was 2.83%. The inhibition at 10 µM [3] was -18.4%.
`COc1ccc(/C=C/C(=O)/C=C/c2ccc(OCCCN3CCOCC3)c(OC)c2)c(F)c1` showed an inhibition at 10 µM (CT26) of 67.6%, an inhibition at 10 µM [1] of 79.3% and an inhibition at 10 µM [2] of 51.6%. It also gave an inhibition at 10 µM [3] of 3.64%.
`COc1cc(/C=C2\CC/C(=C\c3ccc(OCCCBr)c(OC)c3)C2=O)ccc1OCCCBr` showed an inhibition at 10 µM (CT26) of 71%, an inhibition at 10 µM [1] of 27.4% and an inhibition at 10 µM [2] of 6.48%. The inhibition at 10 µM [3] was 5.56%.
For `COc1cc(/C=C/C(=O)/C=C/c2ccccc2C(F)(F)F)ccc1OCCCN1CCOCC1`, the inhibition at 10 µM (CT26) was -24%, the inhibition at 10 µM [1] was -3.21% and the inhibition at 10 µM [2] was 3.22%. For the same compound, the inhibition at 10 µM [3] was -2.85%.
`COc1cc(OC)c(/C=C/C(=O)/C=C/c2ccc(OCCCN3CCOCC3)c(OC)c2)c(OC)c1` gave an inhibition at 10 µM (CT26) of 65.8%, an inhibition at 10 µM [1] of 33.9% and an inhibition at 10 µM [2] of 9.22%. For the same compound, the inhibition at 10 µM [3] was 5.96%.
In the case of `COc1cc(/C=C/C(=O)/C=C/c2ccc(OCCCN3CCOCC3)c(OC)c2)ccc1OCCCN1CCOCC1`, the inhibition at 10 µM (CT26) is reported as 89.7%, the inhibition at 10 µM [1] is reported as 84% and the inhibition at 10 µM [2] is reported as 67.5%. It also gave an inhibition at 10 µM [3] of 44.5%.
Work on `COc1cc(/C=C2\CCC/C(=C\c3ccc(OCCCBr)c(OC)c3)C2=O)ccc1OCCCBr` yielded an inhibition at 10 µM (CT26) of 49.8%, an inhibition at 10 µM [1] of 61.2% and an inhibition at 10 µM [2] of 18.9%. The inhibition at 10 µM [3] was -8.68%.
Compound `COc1cc(/C=C2\CCC/C(=C\c3ccc(OCCCN4CCN(C)CC4)c(OC)c3)C2=O)ccc1OCCCBr` has an inhibition at 10 µM (CT26) of 37.3%, an inhibition at 10 µM [1] of 48.1% and an inhibition at 10 µM [2] of 15.7%. The inhibition at 10 µM [3] was -7.15%.
For `COc1ccccc1/C=C1\CCC/C(=C\c2ccc(OCCCN3CCOCC3)c(OC)c2)C1=O`, the inhibition at 10 µM (CT26) was 31.6%, the inhibition at 10 µM [1] was 22.9% and the inhibition at 10 µM [2] was -0.33%. For the same compound, the inhibition at 10 µM [3] was 2.3%.
In the case of `O=C1/C(=C/c2ccc(OCCBr)cc2)CC/C1=C\c1ccc(OCCBr)cc1`, the inhibition at 10 µM (CT26) is reported as 88.1%, the inhibition at 10 µM [1] is reported as 78.5% and the inhibition at 10 µM [2] is reported as 76%. The inhibition at 10 µM [3] was 52%.
With `COc1cc(/C=C2\CC/C(=C\c3ccc(OCCCn4ccnc4)c(OC)c3)C2=O)ccc1OCCCBr` the inhibition at 10 µM (CT26) was 87.1%, the inhibition at 10 µM [1] was 65.7% and the inhibition at 10 µM [2] was 14%. For the same compound, the inhibition at 10 µM [3] was 7.1%.
`COc1cc(/C=C2\CCC/C(=C\c3ccc(OCCCN4CCCCC4)c(OC)c3)C2=O)ccc1OCCCBr` showed an inhibition at 10 µM (CT26) of 61.2%, an inhibition at 10 µM [1] of 50% and an inhibition at 10 µM [2] of 24.4%. The inhibition at 10 µM [3] was 26.9%.
